AF4-AF9 inh = blocks AF4 peptide binding to human AF9; P42568; AlphaScreen, biotin-AF4 peptide binding to FLAG-AF9; inhibition, % at 10 µM; 0.47% of 350,000 active; AID 651704;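 active = every replicate reaching a set inhibition limit, whatever the replicate mean, cut at about 25% in these data; inconclusive = mean inhibition reaches that limit but some replicates miss it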
Target sequence (P42568 whole entry, looked up): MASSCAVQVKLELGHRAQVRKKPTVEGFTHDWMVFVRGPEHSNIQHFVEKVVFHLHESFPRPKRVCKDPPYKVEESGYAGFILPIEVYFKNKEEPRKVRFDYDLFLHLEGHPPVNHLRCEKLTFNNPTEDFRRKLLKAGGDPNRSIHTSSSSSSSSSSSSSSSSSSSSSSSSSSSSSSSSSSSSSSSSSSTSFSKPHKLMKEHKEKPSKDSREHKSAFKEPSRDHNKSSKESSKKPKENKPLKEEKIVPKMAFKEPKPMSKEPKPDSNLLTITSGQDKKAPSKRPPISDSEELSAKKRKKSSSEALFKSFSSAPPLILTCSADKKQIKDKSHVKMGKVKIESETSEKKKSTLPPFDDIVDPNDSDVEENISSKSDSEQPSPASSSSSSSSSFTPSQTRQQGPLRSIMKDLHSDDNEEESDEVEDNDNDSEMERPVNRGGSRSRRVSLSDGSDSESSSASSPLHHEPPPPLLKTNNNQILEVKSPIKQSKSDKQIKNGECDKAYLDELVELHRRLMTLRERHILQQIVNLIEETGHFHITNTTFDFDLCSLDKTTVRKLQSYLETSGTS
SIRT5 inh = blocks human SIRT5 desuccinylation of peptide; Q9NXA8; Purified SirT5, succinyl-peptide AMC, trypsin-coupled fluorescence; inhibition, % at 15 µM; 1.1% of 330,000 active; AID 652115; in the data active = inhibition above about 15%; inconclusive = no clear call, values can overlap the other calls
S100A4 MyoIIA = S100A4-myosin IIA interaction inhibition | P26447 | S100A4/TAMRA-MyoIIA peptide fluorescence polarization | 0.14% of 360,000 active | inhibition, % at 10.7 µM;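 active = mean inhibition of at least 70% across replicates, with every replicate also reaching that level; inconclusive = mean inhibition reaches 70% but some replicates fall short; inactive = mean inhibition below 70%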
Target sequence (P26447 whole entry, looked up): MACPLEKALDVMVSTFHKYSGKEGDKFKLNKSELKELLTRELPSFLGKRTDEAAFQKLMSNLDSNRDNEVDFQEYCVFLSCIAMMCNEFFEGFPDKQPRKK
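Material: S100A4 monomer (human). Medium: Calcium-containing HEPES buffer, pH 7.2. Probe or stimulus: labelled myosin peptide probe, 5 nM. Compound dosing: one concentration per compound. Timing: polarization read 5 min after assay mix addition, stable 5–60 min. Benchmarks: DMSO as neutral control, TFP as positive control.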
CaV13 FRET inh = Primary screen for inhibitors of IQ motif and Ca2+-dependent inactivation inhibitor domain binding in CACNA1D, Förster resonance energy transfer in living cells, …; HEK cells, CFP/YFP FRET ICDI-IQ, plate reader, 10 min; percent FRET-ratio fall versus neutral wells; 0.098% of 340,000 active; inhibition, % at 12.3 µM;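 active = mean replicate inhibition of at least 30% and at least 1% of replicates passing that level; inconclusive = only one of the two criteria is met; inactive = neither criterion is met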
DENV2 CPE rescue = inhibitors of DENV2 cytopathic effect. DENV2-infected cells, cytopathic effect rescue, plate reader. CPE inhibition, % at 9.99 µM. 1.7% of 350,000 active; in the data active = CPE inhibition above about 20%, passing the limit was not always enough; inconclusive = no clear call, values can overlap the other calls; tested in BHK-21 cells
A number is an active result. Rows were chosen to be rich in hits. Some 2.7% of all compounds tested hit in one or more screens of this group.

Screening O=C(Nc1ccc(N2CCN(C(=O)c3ccco3)CC2)cc1)c1ccccc1 returned AF4-AF9 inh inactive, SIRT5 inh 19, S100A4 MyoIIA inactive, CaV13 FRET inh inactive and DENV2 CPE rescue inactive.
C[C@@H]1CN([C@H](C)CO)C(=O)c2c(c3ccccc3n2C)-c2ccccc2CO[C@H]1CN(C)C(=O)Nc1ccc(-c2ccccc2)cc1 was read as AF4-AF9 inh inactive, SIRT5 inh inactive, S100A4 MyoIIA inactive and DENV2 CPE rescue inactive.
Screening O=C(NCCc1csc(-c2cccnc2)n1)c1c(F)cccc1F returned AF4-AF9 inh inconclusive, SIRT5 inh inactive, S100A4 MyoIIA inactive, CaV13 FRET inh inactive and DENV2 CPE rescue inactive.
Screening CNNC(=S)NC1CC2CC1C1C=CCC21 (configuration not stated) returned AF4-AF9 inh inactive, SIRT5 inh inactive, S100A4 MyoIIA inactive, CaV13 FRET inh 41.3 and DENV2 CPE rescue inactive.
`Cc1ccc([C@H]2C(C(=O)O)=C[C@@H](C(C)(C)C)N2S(=O)(=O)c2ccc(C)cc2)cc1` gave AF4-AF9 inh inactive, SIRT5 inh inactive, S100A4 MyoIIA inactive, CaV13 FRET inh inactive and DENV2 CPE rescue inconclusive.
For COc1ccc(S(=O)(=O)/N=C2/NC(=O)/C(=C\c3ccco3)S2)cc1 the results were CaV13 FRET inh inactive.
For CN1c2ccc(-c3cccc(F)c3)cc2[C@H]2[C@H](CCN2C(=O)C2CCC2)[C@H]1CO the results were AF4-AF9 inh 28 and DENV2 CPE rescue inactive.
For O=C(COCc1ccccc1)N[C@@H]1c2ccccc2CC[C@H]1OCc1ccccc1 the results were AF4-AF9 inh inactive, SIRT5 inh inactive, S100A4 MyoIIA inactive, CaV13 FRET inh inactive and DENV2 CPE rescue inactive.
For COc1ccc(C2C3=C(CC(C)(C)CC3=O)N(C)C3=C2C(=O)CC(C)(C)C3)cc1OC the results were AF4-AF9 inh inactive, SIRT5 inh inactive, S100A4 MyoIIA inactive, CaV13 FRET inh inactive and DENV2 CPE rescue inactive.
For Cc1ccc(S(=O)(=O)Nc2ccc3c(c2)C(=O)N([C@@H](C)CO)C[C@H](C)[C@@H](CN(C)S(=O)(=O)c2cn(C)cn2)OCCCC[C@H](C)O3)cc1 the results were AF4-AF9 inh inactive, SIRT5 inh inactive, S100A4 MyoIIA inactive and DENV2 CPE rescue inactive.
C[C@@H]1CN([C@@H](C)CO)C(=O)c2cccc(NS(=O)(=O)c3ccc(F)cc3)c2O[C@H]1CN(C)C(=O)Nc1ccccc1 was read as AF4-AF9 inh inactive, SIRT5 inh 22, S100A4 MyoIIA inactive and DENV2 CPE rescue inactive.
CCC(=O)Nc1ccc2c(c1)C(=O)N(C)C[C@@H](OC)[C@@H](C)CN(C(=O)CC)[C@@H](C)CO2 was read as AF4-AF9 inh inactive, SIRT5 inh inactive, S100A4 MyoIIA inactive and DENV2 CPE rescue inactive.
CNC[C@H]1Oc2ccc(NC(=O)Nc3ccc(C(F)(F)F)cc3)cc2C(=O)N([C@@H](C)CO)C[C@H]1C was read as AF4-AF9 inh inactive, SIRT5 inh inactive, S100A4 MyoIIA inactive and DENV2 CPE rescue inactive.
COc1ccccc1S(=O)(=O)N1CC[C@@H]2[C@@H](CO)Nc3ccc(-c4ccc(F)cc4)cc3[C@@H]21 was read as AF4-AF9 inh inactive, SIRT5 inh inactive, S100A4 MyoIIA inactive and DENV2 CPE rescue inactive.
For CC(C)NC(=O)Nc1ccc2c(c1)C(=O)N([C@H](C)CO)C[C@@H](C)[C@H](CN(C)S(=O)(=O)c1ccc(F)cc1)OCCCC[C@H](C)O2 the results were AF4-AF9 inh inactive, SIRT5 inh inactive, S100A4 MyoIIA inactive and DENV2 CPE rescue inactive.
For O=C(C[C@H]1CC[C@@H](NC(=O)Nc2ccc3c(c2)OCO3)[C@@H](CO)O1)NCc1ccc2c(c1)OCO2 the results were AF4-AF9 inh inactive, SIRT5 inh inactive, S100A4 MyoIIA inactive and DENV2 CPE rescue 20.
Screening O=C(C[C@@H]1CC[C@@H]2[C@H](COC[C@@H](O)CN2C(=O)c2ccc3c(c2)OCO3)O1)NCCN1CCCC1 returned AF4-AF9 inh inactive, SIRT5 inh inactive, S100A4 MyoIIA 73 and DENV2 CPE rescue inactive.
S=C(c1ccc(-c2cccc(Cl)c2)o1)N1CCCCC1 was read as AF4-AF9 inh inactive, SIRT5 inh inactive, S100A4 MyoIIA inactive, CaV13 FRET inh inactive and DENV2 CPE rescue inactive.
Screening C[C@@H]1CN([C@H](C)CO)C(=O)c2cc(NC(=O)Nc3ccccc3)ccc2O[C@@H](C)CCCCO[C@@H]1CN(C)S(=O)(=O)c1cn(C)cn1 returned AF4-AF9 inh inactive, SIRT5 inh inactive, S100A4 MyoIIA inactive and DENV2 CPE rescue inactive.
Screening COc1ccc(S(=O)(=O)Nc2ccc3c(c2)C(=O)N([C@@H](C)CO)C[C@@H](C)[C@H](CN(C)C(=O)CCC(F)(F)F)OCCCC[C@@H](C)O3)cc1 returned AF4-AF9 inh inactive, SIRT5 inh inactive, S100A4 MyoIIA inactive and DENV2 CPE rescue inactive.
For Cc1noc(C)c1S(=O)(=O)Nc1ccc2c(c1)CC(=O)N([C@H](C)CO)C[C@H](C)[C@H](CN(C)Cc1ccc3c(c1)OCO3)O2 the results were AF4-AF9 inh inactive, SIRT5 inh inactive, S100A4 MyoIIA inactive and DENV2 CPE rescue 51.1.
For Cc1ccc(S(=O)(=O)NCC[C@H]2CC[C@@H](NC(=O)Nc3ccccc3F)[C@H](CO)O2)cc1 the results were AF4-AF9 inh inactive, SIRT5 inh inactive, S100A4 MyoIIA inactive and DENV2 CPE rescue 20.
For CCN1CCN(S(=O)(=O)c2ccc(Cl)c(C(=O)N(C)CCOc3ccc(Cl)cc3)c2)CC1 the results were AF4-AF9 inh inactive, SIRT5 inh inactive, S100A4 MyoIIA inactive, CaV13 FRET inh inactive and DENV2 CPE rescue 67.
Screening C/C=C/c1ccc([C@@H]2[C@H](CO)N(CC3CCCC3)C23CN(S(=O)(=O)CC)C3)cc1 returned AF4-AF9 inh inactive, SIRT5 inh inactive, S100A4 MyoIIA inactive and DENV2 CPE rescue inactive.
CN1c2ccc(Br)cc2[C@@H]2[C@@H](CCN2S(=O)(=O)c2ccccc2)[C@H]1CO was read as AF4-AF9 inh inactive, SIRT5 inh inactive, S100A4 MyoIIA inactive and DENV2 CPE rescue 116.
`COCCn1c(SCC(=O)Nc2cc(C)on2)nnc1-c1ccccc1` gave AF4-AF9 inh 34, SIRT5 inh inactive, S100A4 MyoIIA inactive, CaV13 FRET inh inactive and DENV2 CPE rescue inactive.
Screening C[C@H](CO)N1C[C@H](C)[C@H](CN(C)S(=O)(=O)c2cccs2)Oc2c(NC(=O)C3CC3)cccc2C1=O returned AF4-AF9 inh inactive, SIRT5 inh inactive, S100A4 MyoIIA inactive and DENV2 CPE rescue inactive.
Screening COc1ccc2c3c([nH]c2c1)[C@H](CO)N(C(=O)C1CCCCC1)CC31CCN(C(=O)NC(C)C)CC1 returned AF4-AF9 inh inactive, SIRT5 inh inactive, S100A4 MyoIIA inactive and DENV2 CPE rescue 29.
